For twelve molecules, IC50 results are on record in ChEMBL document CHEMBL3867429, “Euphorbesulins A-P, Structurally Diverse Diterpenoids from Euphorbia esula” (J Nat Prod, 2016).

Where only a bound is given, the exact number is not on record here.

The subject of this test is Plasmodium falciparum. In words: Antimalarial activity against chloroquine-resistant Plasmodium falciparum Dd2 after 72 hrs by SYBR green-based fluorescence assay. Type of test: functional. Particulars: Dd2, 72 h. Summed up:
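Growth-inhibition assay of the chloroquine-resistant P. falciparum Dd2 strain over 72 h, read by SYBR Green fluorescence and run under a slightly modified published protocol. Artemisinin served as positive control.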
On to `C=C1C[C@]2(O)C(=O)C(C)(C)C[C@H]2[C@@](C)(O)C(=O)[C@@]2(O)C[C@H](C)[C@H](OC(=O)c3ccccc3)[C@@H]2[C@H]1OC(=O)c1ccccc1`, for which the IC50 was more than 5 µM.

In the case of `C=C1[C@H](OC(C)=O)[C@@H](OC(C)=O)[C@@H](OC(C)=O)C(C)(C)/C=C/[C@H](C)C(=O)[C@]2(OC(C)=O)[C@H]([C@@H](OC(C)=O)[C@@H](C)[C@H]2O)[C@H]1OC(=O)c1ccccc1`, the IC50 was more than 5 µM.

In the case of `C=C1[C@H](OC(=O)c2ccccc2)[C@@H](OC(C)=O)[C@@H](OC(C)=O)C(C)(C)/C=C/[C@H](C)C(=O)[C@@]2(OC(C)=O)C[C@H](C)[C@H](OC(C)=O)[C@@H]2[C@H]1OC(=O)c1ccccc1`, it took 0.12 µM to reach half-maximal inhibition (IC50).

`C[C@@H]1CC[C@H]2[C@@H](C)C(=O)O[C@@H]3O[C@@]4(C)CC[C@@H]1[C@]32OO4` [ARTEMISININ] returned an IC50 of 0.007 µM.

In turn, `C=C1[C@H](OC(=O)c2ccccc2)[C@@H](OC(C)=O)[C@@H](OC(C)=O)C(C)(C)/C=C/[C@H](C)C(=O)[C@]2(OC(C)=O)[C@H]([C@@H](OC(C)=O)[C@](C)(O)[C@H]2O)[C@H]1OC(=O)c1ccccc1` returned a half-inhibitory concentration (IC50) of more than 5 µM.

`C=C1[C@H](OC(C)=O)[C@@H](OC(C)=O)[C@@H](OC(C)=O)C(C)(C)/C=C/[C@H](C)C(=O)[C@]2(OC(C)=O)[C@H]([C@@H](OC(=O)c3ccccc3)[C@@H](C)[C@H]2O)[C@H]1OC(C)=O`: the IC50 is more than 5 µM.

In the case of `C=C1C[C@]2(O)C(=O)C(C)(C)C[C@H]2[C@@](C)(O)C(=O)[C@@]2(O)C[C@H](C)[C@H](OC(=O)c3ccccc3)[C@@H]2[C@H]1OC(C)=O`, the concentration for half-maximal inhibition (IC50) is more than 5 µM.

Molecule `C=C1C[C@]2(O)C(=O)C(C)(C)C[C@H]2[C@@](C)(O)C(=O)[C@@]2(O)C[C@H](C)[C@H](OC(=O)c3ccccc3)[C@@H]2[C@H]1OC(=O)[C@H](C)C(C)C` came in with a concentration for half-maximal inhibition (IC50) of 2.41 µM.

On to `C=C1[C@H](OC(=O)c2ccccc2)[C@@H](O)[C@@H](OC(C)=O)C(C)(C)/C=C/[C@H](C)C(=O)[C@@]2(OC(C)=O)C[C@@](C)(OC(C)=O)[C@H](OC(C)=O)[C@@H]2[C@H]1OC(C)=O`, for which the IC50 was more than 10 µM.

Regarding `C=C1[C@H](OC(C)=O)[C@@H](OC(C)=O)[C@@H](OC(C)=O)C(C)(C)/C=C/[C@H](C)C(=O)[C@]2(O)[C@H]([C@@H](OC(C)=O)[C@@H](C)[C@H]2OC(C)=O)[C@H]1OC(=O)c1ccccc1`, the half-inhibitory concentration (IC50) was more than 5 µM.

With `C=C1[C@H](OC(=O)c2ccccc2)[C@@H](O)[C@@H](OC(C)=O)C(C)(C)/C=C/[C@H](C)C(=O)[C@@]2(OC(C)=O)C[C@H](C)[C@H](OC(C)=O)[C@@H]2[C@H]1OC(C)=O`, the 50% inhibitory concentration (IC50) was more than 5 µM.

With `C=C1[C@H](OC(C)=O)[C@@H](OC(C)=O)[C@@H](OC(C)=O)C(C)(C)/C=C/[C@H](C)C(=O)[C@@]2(OC(C)=O)C[C@@](C)(OC(C)=O)[C@H](OC(=O)c3ccccc3)[C@@H]2[C@H]1OC(C)=O`, the IC50 is more than 5 µM.
